Measured values taken from ChEMBL document CHEMBL1141207, “Novel cell-penetrating alpha-keto-amide calpain inhibitors as potential treatment for muscular dystrophy” (Bioorg Med Chem Lett, 2005).
Residues, ends and D or L forms follow the SMILES beside them. *: point of attachment. Cbz = O=C(OCc1ccccc1)*

How the values were obtained:
[1] = molecular target: T1, Calpain-1 catalytic subunit (Sus scrofa, UniProt P35750); assay: Inhibitory activity against porcine calpain I using Suc-Leu-Tyr-AMC fluorogenic substrate
T1 sequence (P35750 whole entry): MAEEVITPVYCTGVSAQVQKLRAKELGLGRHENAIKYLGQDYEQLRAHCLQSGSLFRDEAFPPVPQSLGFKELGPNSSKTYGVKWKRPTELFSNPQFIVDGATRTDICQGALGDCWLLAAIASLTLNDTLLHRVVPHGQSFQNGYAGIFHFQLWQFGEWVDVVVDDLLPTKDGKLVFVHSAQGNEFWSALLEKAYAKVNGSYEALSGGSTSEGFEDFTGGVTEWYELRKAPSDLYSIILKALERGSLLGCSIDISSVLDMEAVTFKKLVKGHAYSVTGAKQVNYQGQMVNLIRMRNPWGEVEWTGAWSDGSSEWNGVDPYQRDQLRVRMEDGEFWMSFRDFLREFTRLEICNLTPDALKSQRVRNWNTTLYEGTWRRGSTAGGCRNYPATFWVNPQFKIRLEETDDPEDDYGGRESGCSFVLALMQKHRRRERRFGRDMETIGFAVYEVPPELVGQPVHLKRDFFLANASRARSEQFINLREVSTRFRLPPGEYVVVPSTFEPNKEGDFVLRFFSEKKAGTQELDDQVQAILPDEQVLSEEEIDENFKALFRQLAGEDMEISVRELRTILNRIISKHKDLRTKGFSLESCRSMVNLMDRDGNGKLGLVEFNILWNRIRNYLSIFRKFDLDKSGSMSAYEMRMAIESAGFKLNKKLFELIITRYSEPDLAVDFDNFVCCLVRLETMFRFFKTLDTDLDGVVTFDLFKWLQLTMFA
Procedure, shortened: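 Purified porcine calpain I, cell-free; hydrolysis of fluorogenic Suc-Leu-Tyr-AMC followed as fluorescence increase over 30 min (ex 360 nm, em 440 nm); IC50 values are means of triplicates.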

[2] = Inhibition of calpain I in C2C12 myoblasts loaded with Suc-Leu-Tyr-AMC; format: functional, Mus musculus
Procedure, shortened: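 Cultured C2C12 myoblasts loaded with fluorogenic Suc-Leu-Tyr-AMC before the experiment; cellular calpain activated with Ca2+-ionophore Br-A-23187, then substrate hydrolysis by cellular calpain measured by fluorescence; IC50 values are means of triplicates.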

[3] = molecular target: Prothrombin (Homo sapiens) (UniProt P00734); assay: Inhibition of thrombin at 10 uM
Procedure, shortened: (§1)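 Selectivity profiling, single test concentration of 10 µM against caspase 3 and thrombin; percent inhibition reported as means of triplicates.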

Proteasome = assay: Inhibitory activity against 20S proteasome; format: subcellular
Procedure, shortened: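 Selectivity profiling against cathepsin B and 20S proteasome; IC50 values reported as means of triplicates.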

Caspase-3 (Homo sapiens) = molecular target: T2, Caspase-3 (Homo sapiens) (UniProt P42574); assay: Inhibition of caspase 3 at 10 uM; procedure, shortened: as §1
T2 sequence (whole entry): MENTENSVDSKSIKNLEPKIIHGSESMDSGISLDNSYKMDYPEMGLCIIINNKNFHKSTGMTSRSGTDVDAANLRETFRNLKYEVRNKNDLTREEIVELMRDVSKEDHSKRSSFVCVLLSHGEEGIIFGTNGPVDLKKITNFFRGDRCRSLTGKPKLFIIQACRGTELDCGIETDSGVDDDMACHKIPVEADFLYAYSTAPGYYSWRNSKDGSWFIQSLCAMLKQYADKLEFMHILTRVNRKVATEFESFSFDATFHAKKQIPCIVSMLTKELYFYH

Compound | IC50 [1] [nM] | IC50 [2] [nM] | inhibition [3] [%] | IC50 (Proteasome) [nM] | inhibition (Caspase-3 (Homo sapiens)) [%]
CCNC(=O)C(=O)[C@H](Cc1ccc(F)c(F)c1)NC(=O)[C@@H](NC(=O)CCCCC1CCSS1)C(C)C (some centres not stated) | 100 | 700 | – | – | –
CC(C)C[C@H](NC(=O)CCCCC1CCSS1)C(=O)NC(Cc1ccc(Br)cc1)C(=O)C(=O)NCCc1ccccn1 (some centres not stated) | 230 | 800 | – | – | –
CCNC(=O)C(=O)[C@H](Cc1ccc(Cl)cc1)NC(=O)[C@@H](NC(=O)CCCCC1CCS[S+]1[O-])C(C)C (some centres not stated) | 80 | 6000 | – | – | –
CCNC(=O)C(=O)[C@H](Cc1ccc(Cl)cc1)NC(=O)[C@@H](NC(=O)CCNC(=O)CCCCC1CCSS1)C(C)C (some centres not stated) | 40 | 30000 | – | – | –
CCNC(=O)C(=O)[C@H](Cc1ccc(Br)cc1)NC(=O)[C@H](CC(C)C)NC(=O)CCCCC1CCSS1 (some centres not stated) | 24 | 400 | – | – | –
CCNC(=O)C(=O)[C@H](Cc1ccc(Cl)cc1)NC(=O)[C@@H](NC(=O)CNC(=O)CCCCC1CCSS1)C(C)C (some centres not stated) | 30 | 1000 | – | – | –
CCNC(=O)C(=O)[C@H](Cc1ccc(OC)cc1)NC(=O)[C@@H](NC(=O)CCCCC1CCSS1)C(C)C (some centres not stated) | 120 | 220 | – | – | –
CCNC(=O)C(=O)[C@H](Cc1ccc(Cl)cc1)NC(=O)[C@@H](NC(=O)CCC1CCCS1)C(C)C (some centres not stated) | 100 | 3200 | – | – | –
CCNC(=O)C(=O)[C@H](Cc1ccc(Cl)cc1)NC(=O)[C@@H](NC(=O)CCCC1CCCS1)C(C)C (some centres not stated) | 120 | 2000 | – | – | –
CCNC(=O)C(=O)[C@H](Cc1ccccc1)NC(=O)[C@@H](NC(=O)CCCCC1CCSS1)C(C)C (some centres not stated) | 80 | 3500 | – | – | –
CCNC(=O)C(=O)[C@H](Cc1ccc(Cl)cc1)NC(=O)[C@@H](NC(=O)CCCCC1CCSS1)C(C)(C)C (some centres not stated) | > 1000 | – | – | – | –
CCNC(=O)C(=O)[C@H](Cc1ccc(Cl)c(Cl)c1)NC(=O)[C@@H](NC(=O)CCCCC1CCSS1)C(C)C (some centres not stated) | 80 | 10000 | – | – | –
CCNC(=O)C(=O)[C@H](Cc1ccc(Cl)cc1)NC(=O)[C@@H](NC(=O)CCCCc1ccccc1)C(C)C | 60 | 1500 | – | – | –
CCNC(=O)C(=O)[C@@H](Cc1ccc(Br)cc1)NC(=O)[C@H](CC(C)C)NC(=O)CCCCC1CCSS1 (some centres not stated) | 39 | 400 | – | – | –
CCNC(=O)C(=O)[C@H](Cc1ccc(Br)cc1)NC(=O)[C@@H](NC(=O)CCCCC1CCSS1)C(C)CC (some centres not stated) | 180 | 9000 | – | – | –
CCNC(=O)C(=O)[C@@H](NC(=O)[C@@H](NC(=O)CCCCC1CCSS1)C(C)C)c1ccccc1 (some centres not stated) | 400 | 2000 | – | – | –
CCNC(=O)C(=O)[C@H](Cc1ccc(C(F)(F)F)cc1)NC(=O)[C@@H](NC(=O)CCCCC1CCSS1)C(C)C (some centres not stated) | 200 | 1100 | – | – | –
CCNC(=O)C(=O)[C@@H](NC(=O)[C@@H](NC(=O)CCCCC1CCSS1)C(C)C)C(c1ccccc1)c1ccccc1 (some centres not stated) | > 1000 | – | – | – | –
CCNC(=O)C(=O)[C@H](Cc1ccc(F)cc1)NC(=O)[C@@H](NC(=O)CCCCC1CCSS1)C(C)C (some centres not stated) | 100 | 2500 | – | – | –
CC(C)C[C@H](NC(=O)CCCCC1CCSS1)C(=O)NC(Cc1ccc(Br)cc1)C(=O)C(=O)NCCCN1CCOCC1 (some centres not stated) | 120 | 1000 | – | – | –
CCNC(=O)C(=O)[C@H](Cc1ccc(Cl)cc1)NC(=O)[C@@H](NC(=O)CCCCNC(=O)CCCCC1CCSS1)C(C)C (some centres not stated) | 100 | 20000 | – | – | –
CCCCc1ccc(C(=O)N[C@H](C(=O)N[C@@H](Cc2ccc(Cl)cc2)C(=O)C(=O)NCC)C(C)C)cc1 | 150 | 25000 | – | – | –
CCNC(=O)C(=O)[C@H](CC1CCCCC1)NC(=O)[C@@H](NC(=O)CCCCC1CCSS1)C(C)C (some centres not stated) | 250 | 3000 | – | – | –

Compound | IC50 [1] [nM] | IC50 [2] [nM] | inhibition [3] [%] | IC50 (Proteasome) [nM] | inhibition (Caspase-3 (Homo sapiens)) [%]
CCNC(=O)C(=O)[C@H](Cc1ccc(Cl)cc1Cl)NC(=O)[C@@H](NC(=O)CCCCC1CCSS1)C(C)C (some centres not stated) | 100 | 40000 | – | – | –
CCNC(=O)C(=O)[C@H](Cc1cccs1)NC(=O)[C@@H](NC(=O)CCCCC1CCSS1)C(C)C (some centres not stated) | 100 | 6000 | – | – | –
CC(C)C[C@H](NC(=O)CCCCC1CCSS1)C(=O)NC(Cc1ccc(Br)cc1)C(=O)C(N)=O (some centres not stated) | 20 | 250 | – | – | –
CCNC(=O)C(=O)[C@H](Cc1ccc(Cl)cc1)NC(=O)[C@H](CC(C)(C)C)NC(=O)CCCCC1CCSS1 (some centres not stated) | 100 | 3500 | – | – | –
CCNC(=O)C(=O)[C@H](CC(C)C)NC(=O)[C@@H](NC(=O)CCCCC1CCSS1)C(C)C (some centres not stated) | 500 | 250 | – | – | –
CCNC(=O)C(=O)[C@H](CCc1ccccc1)NC(=O)[C@@H](NC(=O)CCCCC1CCSS1)C(C)C (some centres not stated) | > 1000 | > 10000 | – | – | –
CC(C)[C@H](NC(=O)OCc1ccccc1)C(=O)N[C@H](C=O)Cc1ccccc1 (Cbz-Val-Phe-aldehyde) | 20 | 10000 | 0 | > 1000 | 0
CC(C)C[C@H](NC(=O)CCCCC1CCSS1)C(=O)NC(Cc1ccc(Br)cc1)C(=O)C(=O)O (some centres not stated) | 50 | 5000 | – | – | –
CCCCCCCCCCCC(=O)N[C@H](C(=O)N[C@@H](Cc1ccc(Cl)cc1)C(=O)C(=O)NCC)C(C)C | > 1000 | – | – | – | –
CCNC(=O)C(=O)[C@H](Cc1cccc(C(F)(F)F)c1)NC(=O)[C@@H](NC(=O)CCCCC1CCSS1)C(C)C (some centres not stated) | 100 | 15000 | – | – | –
CC(C)C[C@H](NC(=O)CCCCC1CCSS1)C(=O)NC(Cc1ccc(Br)cc1)C(=O)C(=O)NC(C)(C)C (some centres not stated) | > 1000 | – | – | – | –
CCNC(=O)C(=O)[C@H](Cc1ccc(C#N)cc1)NC(=O)[C@@H](NC(=O)CCCCC1CCSS1)C(C)C (some centres not stated) | 120 | 5000 | – | – | –
CC(C)C[C@H](NC(=O)CCCCC1CCSS1)C(=O)NC(Cc1ccc(Br)cc1)C(=O)C(=O)NC1CCCCC1 (some centres not stated) | 70 | 280 | – | – | –
CCNC(=O)C(=O)[C@H](Cc1ccc(C)cc1)NC(=O)[C@@H](NC(=O)CCCCC1CCSS1)C(C)C (some centres not stated) | 70 | 350 | – | – | –
CCNC(=O)C(=O)[C@H](Cc1ccc(C(C)(C)C)cc1)NC(=O)[C@@H](NC(=O)CCCCC1CCSS1)C(C)C (some centres not stated) | 400 | 1800 | – | – | –
CCNC(=O)C(=O)[C@H](Cc1ccc(Cl)cc1)NC(=O)[C@@H](NC(=O)CCCCC1CCCS1)C(C)C (some centres not stated) | 100 | 400 | – | – | –
CCOC(=O)C(=O)C(Cc1ccc(Br)cc1)NC(=O)[C@H](CC(C)C)NC(=O)CCCCC1CCSS1 (some centres not stated) | > 10000 | 4500 | – | – | –
CCNC(=O)C(=O)[C@H](Cc1ccc(Cl)cc1)NC(=O)[C@@H](NC(=O)OCc1ccccc1)C(C)C | 90 | 15000 | – | – | –
CCNC(=O)C(=O)[C@H](Cc1ccc(O)cc1)NC(=O)[C@@H](NC(=O)CCCCC1CCSS1)C(C)C (some centres not stated) | 150 | 2500 | – | – | –
CC(C)C[C@H](NC(=O)CCCCC1CCSS1)C(=O)NC(Cc1ccc(Br)cc1)C(=O)C(=O)N1CCOCC1 (some centres not stated) | > 1000 | – | – | – | –
CCNC(=O)C(=O)[C@H](Cc1ccc(Br)cc1)NC(=O)[C@@H](NC(=O)CCCCC1CCSS1)C1CCCCC1 (some centres not stated) | > 1000 | – | – | – | –
CCNC(=O)C(=O)[C@H](Cc1ccc(Cl)cc1)NC(=O)[C@@H](NC(=O)CCCC[C@@H]1SC[C@@H]2NC(=O)N[C@@H]21)C(C)C | 100 | 5000 | – | – | –
